Measured values from ChEMBL document CHEMBL5154665, “Design, synthesis, biochemical evaluation, radiolabeling and in vivo imaging with high affinity class-IIa histone deacetylase inhibitor for molecular imaging and targeted therapy” (Eur J Med Chem, 2022).

Key:
Histone deacetylase 4 = Histone deacetylase 4 (Homo sapiens, UniProt P56524); test: Inhibition of recombinant human HDAC4 using fluorogenic substrate by fluorescence microplate reader assay
Outline: (§1)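 Recombinant human HDAC isoforms were tested at 9 inhibitor dilutions in commercial fluorogenic enzyme kits, per the manufacturer's protocol. For class IIa enzymes, deacetylation of a TFA-lysine substrate lets trypsin release a fluorophore, read on a microplate reader. IC50 came from a nonlinear fit of % HDAC activity inhibition against compound concentration.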

[1] = Inhibition of HDAC class 2a in human PANC-1 cells using TFA-lysine as fluorogenic substrate by fluorescence microplate reader assay; assay type: cell-based
Histone deacetylase 2 = Histone deacetylase 2 (Homo sapiens, UniProt Q92769); test: Inhibition of recombinant human HDAC2 using fluorogenic substrate by fluorescence microplate reader assay; outline: as §1
Sequence of Histone deacetylase 2 (Q92769 whole entry): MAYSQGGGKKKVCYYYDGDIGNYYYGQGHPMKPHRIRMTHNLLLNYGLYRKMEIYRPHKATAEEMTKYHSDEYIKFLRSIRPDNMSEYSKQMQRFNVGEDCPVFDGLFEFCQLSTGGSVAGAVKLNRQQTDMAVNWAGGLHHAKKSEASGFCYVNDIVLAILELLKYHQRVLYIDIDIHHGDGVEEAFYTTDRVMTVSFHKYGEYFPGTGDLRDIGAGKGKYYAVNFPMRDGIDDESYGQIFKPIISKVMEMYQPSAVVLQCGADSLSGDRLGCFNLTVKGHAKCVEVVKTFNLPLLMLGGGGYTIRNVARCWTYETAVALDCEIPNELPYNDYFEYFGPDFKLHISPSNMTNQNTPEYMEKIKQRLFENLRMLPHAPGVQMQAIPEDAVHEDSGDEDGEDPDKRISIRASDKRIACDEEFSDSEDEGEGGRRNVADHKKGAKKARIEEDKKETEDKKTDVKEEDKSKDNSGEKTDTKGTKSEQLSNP

[2] = Inhibition of HDAC class 2b in human PANC-1 cells using TFA-lysine as fluorogenic substrate by fluorescence microplate reader assay; assay type: cell-based
[3] = target: T1, Class 1 histone deacetylase (Homo sapiens, UniProt Q13547+O15379+Q92769+Q9BY41); test: Inhibition of HDAC class 1 in human HT-29 cells using […] as fluorogenic substrate by fluorescence microplate reader assay; assay type: cell-based
Outline: (§2)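 HT-29 cells were plated at 200,000 cells/well in RPMI without phenol red with 0.1% FBS, with 100 µM Boc-Lys-TFA for class IIa or 200 µM Boc-Lys-Ac for class I/IIb. Compounds ran as an 11-point curve (5% final DMSO), with 5 µM trichostatin A as the positive control. Incubation was 3 h at 37 °C, then trypsin developer with Tween 80 for 1 h to lyse cells and release fluorophore.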

[4] = target: T1, Class 1 histone deacetylase; test: Inhibition of HDAC class 1 in human THP-1 cells using TFA-lysine as fluorogenic substrate by fluorescence microplate reader assay; assay type: cell-based
[5] = Inhibition of HDAC class 2a in human HT-29 cells using Boc-Lys-TFA as substrate incubated for 3 hrs by microplate reader assay; assay type: cell-based; details: HT-29, 3 h
Histone deacetylase 3 = Histone deacetylase 3 (Homo sapiens, UniProt O15379); test: Inhibition of recombinant human HDAC3 using fluorogenic substrate by fluorescence microplate reader assay; outline: as §1
Sequence of Histone deacetylase 3 (O15379 whole entry): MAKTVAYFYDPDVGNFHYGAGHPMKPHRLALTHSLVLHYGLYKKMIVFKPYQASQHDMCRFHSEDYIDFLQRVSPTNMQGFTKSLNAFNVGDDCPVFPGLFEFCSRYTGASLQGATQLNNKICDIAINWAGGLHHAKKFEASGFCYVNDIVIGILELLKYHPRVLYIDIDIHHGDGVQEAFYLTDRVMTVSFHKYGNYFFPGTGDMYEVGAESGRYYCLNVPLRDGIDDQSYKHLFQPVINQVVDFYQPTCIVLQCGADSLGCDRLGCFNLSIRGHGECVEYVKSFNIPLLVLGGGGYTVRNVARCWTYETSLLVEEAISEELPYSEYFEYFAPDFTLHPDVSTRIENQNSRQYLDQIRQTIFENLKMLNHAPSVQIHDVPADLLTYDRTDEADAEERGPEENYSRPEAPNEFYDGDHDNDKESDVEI

[6] = target: T1, Class 1 histone deacetylase; test: Inhibition of HDAC class 1 in human HT-29 cells using Boc-Lys-Ac as substrate incubated for 3 hrs by microplate reader assay; assay type: cell-based
[7] = Inhibition of HDAC class 2a in human HT-29 cells using TFA-lysine as fluorogenic substrate by fluorescence microplate reader assay; assay type: cell-based; outline: as §2
[8] = Inhibition of HDAC class 2a in human THP-1 cells using TFA-lysine as fluorogenic substrate by fluorescence microplate reader assay; assay type: cell-based
[9] = target: T1, Class 1 histone deacetylase; test: Inhibition of HDAC class 1 in human L3.6pl cells using TFA-lysine as fluorogenic substrate by fluorescence microplate reader assay; assay type: cell-based
Histone deacetylase 11 = target: T2, Histone deacetylase 11 (Homo sapiens, UniProt Q96DB2); test: Inhibition of recombinant human HDAC11 using fluorogenic substrate by fluorescence microplate reader assay; outline: as §1
T2 sequence (Q96DB2 whole entry): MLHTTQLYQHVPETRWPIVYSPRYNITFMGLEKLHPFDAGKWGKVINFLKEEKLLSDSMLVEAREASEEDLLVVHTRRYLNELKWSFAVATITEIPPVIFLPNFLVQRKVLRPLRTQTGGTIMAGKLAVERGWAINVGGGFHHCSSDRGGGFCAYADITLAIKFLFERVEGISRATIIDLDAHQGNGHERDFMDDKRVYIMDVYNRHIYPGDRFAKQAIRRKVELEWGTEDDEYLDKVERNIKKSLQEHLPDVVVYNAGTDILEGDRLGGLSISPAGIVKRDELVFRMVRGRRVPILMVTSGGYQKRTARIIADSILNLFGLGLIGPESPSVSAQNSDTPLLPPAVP

Sequence of Histone deacetylase 4 (P56524 whole entry, canonical isoform): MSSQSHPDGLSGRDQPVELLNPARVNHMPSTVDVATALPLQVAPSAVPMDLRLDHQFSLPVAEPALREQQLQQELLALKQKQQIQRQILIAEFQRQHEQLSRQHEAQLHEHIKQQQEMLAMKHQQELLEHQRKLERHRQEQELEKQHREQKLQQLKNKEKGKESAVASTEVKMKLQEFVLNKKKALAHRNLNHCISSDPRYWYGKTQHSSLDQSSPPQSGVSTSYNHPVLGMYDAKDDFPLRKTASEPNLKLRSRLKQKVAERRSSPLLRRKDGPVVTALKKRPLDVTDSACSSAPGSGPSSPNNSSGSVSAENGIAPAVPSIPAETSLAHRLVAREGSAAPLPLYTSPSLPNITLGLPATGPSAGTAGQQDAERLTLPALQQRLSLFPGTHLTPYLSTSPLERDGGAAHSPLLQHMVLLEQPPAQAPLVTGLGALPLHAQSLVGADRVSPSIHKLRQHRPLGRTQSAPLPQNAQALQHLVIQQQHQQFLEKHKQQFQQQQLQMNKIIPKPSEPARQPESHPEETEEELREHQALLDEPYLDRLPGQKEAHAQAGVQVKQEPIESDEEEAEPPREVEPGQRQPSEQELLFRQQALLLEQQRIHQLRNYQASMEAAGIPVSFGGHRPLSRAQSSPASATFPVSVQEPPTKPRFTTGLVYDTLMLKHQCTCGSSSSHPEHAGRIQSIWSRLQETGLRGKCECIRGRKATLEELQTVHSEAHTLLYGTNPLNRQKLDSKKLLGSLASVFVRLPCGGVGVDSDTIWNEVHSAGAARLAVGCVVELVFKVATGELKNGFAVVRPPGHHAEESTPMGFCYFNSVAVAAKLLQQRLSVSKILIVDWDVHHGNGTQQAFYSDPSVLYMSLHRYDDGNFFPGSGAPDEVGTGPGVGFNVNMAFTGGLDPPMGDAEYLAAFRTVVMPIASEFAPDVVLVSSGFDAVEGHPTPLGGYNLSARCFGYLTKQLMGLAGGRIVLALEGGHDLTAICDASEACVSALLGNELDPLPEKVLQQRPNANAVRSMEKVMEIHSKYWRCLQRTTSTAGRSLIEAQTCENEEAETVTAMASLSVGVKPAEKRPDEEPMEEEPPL

CC(C)(CNC(=O)c1cccc(-c2noc(C(F)(F)F)n2)c1)c1coc(-c2ccccc2)n1
IC50 (Histone deacetylase 4): 128 nM | IC50 [1]: 888 nM | IC50 (Histone deacetylase 2): > 5000 nM | IC50 [2]: > 5000 nM | IC50 [3]: > 5000 nM | IC50 [4]: > 5000 nM | IC50 [5]: 1000 nM | IC50 (Histone deacetylase 3): > 5000 nM | IC50 [6]: > 50000 nM | IC50 [7]: 1000 nM | IC50 [8]: 887 nM | IC50 [9]: > 5000 nM | IC50 (Histone deacetylase 11): > 5000 nM
